Experimental data gathered from unrelated publications.
Compare with care: the assays were run in different laboratories.
Target: Serine/threonine-protein kinase ULK3 (ULK3, Homo sapiens, UniProt Q6PHR2)
One construct used (Q6PHR2 1-472): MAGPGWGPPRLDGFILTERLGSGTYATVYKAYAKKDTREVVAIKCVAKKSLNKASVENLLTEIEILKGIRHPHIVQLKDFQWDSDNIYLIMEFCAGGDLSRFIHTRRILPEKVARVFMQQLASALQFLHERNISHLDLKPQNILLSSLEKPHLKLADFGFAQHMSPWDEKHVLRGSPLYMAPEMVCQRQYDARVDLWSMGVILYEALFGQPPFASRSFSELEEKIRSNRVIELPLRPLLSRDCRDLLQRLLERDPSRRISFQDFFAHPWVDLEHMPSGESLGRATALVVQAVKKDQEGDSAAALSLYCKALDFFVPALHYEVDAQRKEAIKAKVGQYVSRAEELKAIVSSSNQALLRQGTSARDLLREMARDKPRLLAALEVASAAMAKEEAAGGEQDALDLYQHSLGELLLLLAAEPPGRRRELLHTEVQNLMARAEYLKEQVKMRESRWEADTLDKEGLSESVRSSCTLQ

SMILES	effect on	mode	technique	concentration	quantity	result
CN1CCN(C(=O)c2ccc(NC(=O)Nc3ccc(N(C)c4ccnc(Nc5ccc(CS(C)(=O)=O)cc5)n4)cc3)cc2)CC1	binding		competition with immobilised ligand	1 µM	remaining binding	7.6%
C=CC(=O)N1CCC([C@@H]2CCNc3c(C(N)=O)c(-c4ccc(Oc5ccccc5)cc4)nn32)CC1	enzyme activity	inhibitor		1 µM	inhibition	11%
C#Cc1cc(-c2cc(Nc3nc(N[C@@H](C)c4ccc(F)cn4)ncc3Cl)n[nH]2)ccc1C=O	enzyme activity	inhibitor		0.2 µM	inhibition	57.5%
COc1ccc2oc(-c3ccc4nc(N)oc4c3)c/c(=N\c3ccccc3NC(=O)CCN)c2c1	binding			1 µM	remaining binding	96%
CCCCC(=O)Nc1ccc(-c2ccc3ncn(CCC)c(=O)c3c2)cn1	binding		competition with immobilised ligand	0.5 µM	remaining binding	99%
C=CC(=O)N1CCC[C@@H](n2nc(-c3ccc(Oc4ccccc4)cc3)c3c(N)ncnc32)C1	enzyme activity	inhibitor		1 µM	inhibition	29%
Cc1ccc(NC(=O)c2ccnc(C(F)(F)F)c2)cc1-c1cc(OCCO)nc(N2CCOCC2)c1	binding		competition with immobilised ligand	1 µM	remaining binding	85%
C1=C/COCc2cc(ccc2OCCN2CCCC2)Nc2nccc(n2)-c2cccc(c2)COC/1	cell-free assay			0.1 µM	remaining signal	57%
